Measured values taken from ChEMBL document CHEMBL4364301 (Eur J Med Chem, 2019).

Legend:
Type in all cases: functional
CWR22R [1] = test: Antiproliferative activity against human 22Rv1 cells assessed as reduction in cell growth incubated for 96 hrs by propidium iodide based 2D monolayer assay; conditions: 22Rv1, 96 h
How it was run: (§1)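 After 24 h recovery, compound in medium or medium alone (control wells) was added at 10 half-log concentrations from 0.0032 to 100 µM, in triplicate, with at most 0.3% DMSO. After 96 h, wells were PBS-washed, stained with 7 µg/ml PI and 0.1% Triton X-100, and fluorescence read at 530/620 nm. IC50 came from a 4-parameter fit, geometric mean.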

VCaP [2] = test: Antiproliferative activity against human VCaP cells assessed as T/C value at 3.2 x 10^-3 uM incubated for 96 hrs by propidium iodide based 2D monolayer assay
How it was run: (§2)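 VCaP cells in RPMI 1640 with 10% FCS at 37 °C, 5% CO2, seeded 4,000–20,000 cells/well and left 24 h before dosing. Compounds from DMSO stocks were diluted in half-log steps in medium, 10 concentrations 0.0032–100 μM, triplicate wells, max 0.3% DMSO. After 96 h, cells were washed, stained with 7 μg/ml propidium iodide plus 0.1% Triton X-100 for 1–2 h at room temperature, and fluorescence read at ex 530/em 620 nm.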

VCaP [3] = test: Antiproliferative activity against human VCaP cells assessed as T/C value at 1 x 10^1 uM incubated for 96 hrs by propidium iodide based 2D monolayer assay
How it was run: as §1, with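 “Cells were kept in RPMI 1640 with 25 mM HEPES, 10% FCS and gentamicin at 37 °C under 5% CO2, and plated at 4,000-20,000 cells/well. After 24” for “After 24”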

VCaP [4] = test: Antiproliferative activity against human VCaP cells assessed as T/C value at 3.2 x 10^1 uM incubated for 96 hrs by propidium iodide based 2D monolayer assay; how it was run: as §2
LNCaP [5] = test: Antiproliferative activity against human LNCAP cells assessed as T/C value at 3.2 x 10^-3 uM incubated for 96 hrs by propidium iodide based 2D monolayer assay
How it was run: as §1, with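 “Cells were kept in RPMI 1640 with 25 mM HEPES, 10% FCS and gentamicin at 37 °C under 5% CO2, and plated at 4,000-20,000 cells/well. After 24” for “After 24”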

LNCaP [6] = test: Antiproliferative activity against human LNCAP cells assessed as T/C value at 1 x 10^-1 uM incubated for 96 hrs by propidium iodide based 2D monolayer assay
How it was run: as §1, with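 “Cells were kept in RPMI 1640 with 25 mM HEPES, 10% FCS and gentamicin at 37 °C under 5% CO2, and plated at 4,000-20,000 cells/well. After 24” for “After 24”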

LNCaP [7] = test: Antiproliferative activity against human LNCAP cells assessed as T/C value at 3.2 x 10^1 uM incubated for 96 hrs by propidium iodide based 2D monolayer assay
How it was run: as §1, with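 “Cells were kept in RPMI 1640 with 25 mM HEPES, 10% FCS and gentamicin at 37 °C under 5% CO2, and plated at 4,000-20,000 cells/well. After 24” for “After 24”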

LNCaP [8] = test: Antiproliferative activity against human LNCAP cells assessed as T/C value at 1 x 10^2 uM incubated for 96 hrs by propidium iodide based 2D monolayer assay
How it was run: as §1, with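 “Cells were kept in RPMI 1640 with 25 mM HEPES, 10% FCS and gentamicin at 37 °C under 5% CO2, and plated at 4,000-20,000 cells/well. After 24” for “After 24”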

CWR22R [9] = test: Antiproliferative activity against human 22Rv1 cells assessed as T/C value at 3.2 x 10^-2 uM incubated for 96 hrs by propidium iodide based 2D monolayer assay
How it was run: as §1, with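 “Cells were kept in RPMI 1640 with 25 mM HEPES, 10% FCS and gentamicin at 37 °C under 5% CO2, and plated at 4,000-20,000 cells/well. After 24” for “After 24”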

CWR22R [10] = test: Antiproliferative activity against human 22Rv1 cells assessed as T/C value at 3.2 x 10^1 uM incubated for 96 hrs by propidium iodide based 2D monolayer assay
How it was run: as §1, with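 “Cells were kept in RPMI 1640 with 25 mM HEPES, 10% FCS and gentamicin at 37 °C under 5% CO2, and plated at 4,000-20,000 cells/well. After 24” for “After 24”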

DU-145 [11] = test: Antiproliferative activity against human DU145 cells assessed as T/C value at 1 x 10^-2 uM incubated for 96 hrs by propidium iodide based 2D monolayer assay; how it was run: as §1
DU-145 [12] = test: Antiproliferative activity against human DU145 cells assessed as T/C value at 3.2 x 10^1 uM incubated for 96 hrs by propidium iodide based 2D monolayer assay
How it was run: as §1, with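 “Cells were kept in RPMI 1640 with 25 mM HEPES, 10% FCS and gentamicin at 37 °C under 5% CO2, and plated at 4,000-20,000 cells/well. After 24” for “After 24”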

MCF7 [13] = test: Antiproliferative activity against human MCF7 cells assessed as T/C value at 3.2 x 10^-3 uM incubated for 96 hrs by propidium iodide based 2D monolayer assay
MCF7 [14] = test: Antiproliferative activity against human MCF7 cells assessed as T/C value at 1 x 10^-2 uM incubated for 96 hrs by propidium iodide based 2D monolayer assay
MCF7 [15] = test: Antiproliferative activity against human MCF7 cells assessed as T/C value at 3.2 x 10^-2 uM incubated for 96 hrs by propidium iodide based 2D monolayer assay
MCF7 [16] = test: Antiproliferative activity against human MCF7 cells assessed as T/C value at 1 x 10^-1 uM incubated for 96 hrs by propidium iodide based 2D monolayer assay
MCF7 [17] = test: Antiproliferative activity against human MCF7 cells assessed as T/C value at 3.2 x 10^-1 uM incubated for 96 hrs by propidium iodide based 2D monolayer assay
MCF7 [18] = test: Antiproliferative activity against human MCF7 cells assessed as T/C value at 1 uM incubated for 96 hrs by propidium iodide based 2D monolayer assay
MCF7 [19] = test: Antiproliferative activity against human MCF7 cells assessed as T/C value at 3.2 uM incubated for 96 hrs by propidium iodide based 2D monolayer assay
MCF7 [20] = test: Antiproliferative activity against human MCF7 cells assessed as T/C value at 1 x 10^1 uM incubated for 96 hrs by propidium iodide based 2D monolayer assay
MCF7 [21] = test: Antiproliferative activity against human MCF7 cells assessed as T/C value at 3.2 x 10^1 uM incubated for 96 hrs by propidium iodide based 2D monolayer assay

SMILES | IC50 (CWR22R [1]) | IC70 (CWR22R [1]) | T/C (VCaP [2]) | T/C (VCaP [3]) | T/C (VCaP [4]) | T/C (LNCaP [5]) | T/C (LNCaP [6]) | T/C (LNCaP [7]) | T/C (LNCaP [8]) | T/C (CWR22R [9]) | T/C (CWR22R [10]) | T/C (DU-145 [11]) | T/C (DU-145 [12]) | T/C (MCF7 [13]) | T/C (MCF7 [14]) | T/C (MCF7 [15]) | T/C (MCF7 [16]) | T/C (MCF7 [17]) | T/C (MCF7 [18]) | T/C (MCF7 [19]) | further results
CC1(C)C(=O)N(c2ccc(C#N)cc2C(F)(F)F)C(=S)N1c1cccc(S(F)(F)(F)(F)F)c1 | 100 µM | > 100 µM | 106% | 59% | 57% | 83% | 94% | 32% | 21% | 107% | 56% | 104% | 87% | – | – | – | – | – | – | – | –
CC1(C)C(=O)N(c2ccc(C#N)cc2C(F)(F)F)C(=S)N1c1ccc(S(F)(F)(F)(F)F)cc1 | 5.4 µM | 8.45 µM | 93% | 59% | 64% | 76% | 77% | 10% | 7% | 104% | 17% | 111% | 37% | – | – | – | – | – | – | – | –
CC1(C)C(=O)N(c2cccc(S(F)(F)(F)(F)F)c2)C(=S)N1c1cccc(C(F)(F)F)c1 | 100 µM | > 100 µM | 104% | 74% | 63% | 92% | 91% | 33% | 22% | 96% | 58% | 94% | 85% | – | – | – | – | – | – | – | –
CC(O)(CSc1cc(C(F)(F)F)cc(C(F)(F)F)c1)C(=O)Nc1cccc(C(F)(F)C(F)(F)F)c1 (racemic) | 4.2 µM | 5.41 µM | 104% | 38% | 20% | 90% | 97% | 6% | 7% | 112% | 7% | 121% | 8% | 86% | 115% | 118% | 111% | 121% | 119% | 109% | T/C (MCF7 [20]): 36%; T/C (MCF7 [21]): 10%
CC(O)(COc1ccc(C(F)(F)C(F)(F)F)cc1)C(=O)Nc1cc(C(F)(F)F)cc(C(F)(F)F)c1 (racemic) | 2.5 µM | 3.11 µM | 76% | 19% | 6% | 91% | 96% | 2% | 1% | 115% | 5% | 108% | 3% | 103% | 100% | 112% | 116% | 118% | 115% | 57% | T/C (MCF7 [20]): 26%; T/C (MCF7 [21]): 3%
